Broadly, the share remaining is what is left of the initial amount, in per cent. Broadly, the solubility is the concentration that dissolves in the medium under given conditions. A high value points to much dissolved substance. What is called half-life is the time in which the quantity being followed falls by half. Read a high half-life as slow loss.

The record followed here is ChEMBL document CHEMBL4433207, “Novel Isoxazole Derivatives with Potent FXR Agonistic Activity Prevent Acetaminophen-Induced Liver Injury” (ACS Med Chem Lett, 2019).

The target in data set [1] is T1, G-protein coupled bile acid receptor 1 (Homo sapiens) (UniProt Q8TDU6).
T1 sequence (whole entry): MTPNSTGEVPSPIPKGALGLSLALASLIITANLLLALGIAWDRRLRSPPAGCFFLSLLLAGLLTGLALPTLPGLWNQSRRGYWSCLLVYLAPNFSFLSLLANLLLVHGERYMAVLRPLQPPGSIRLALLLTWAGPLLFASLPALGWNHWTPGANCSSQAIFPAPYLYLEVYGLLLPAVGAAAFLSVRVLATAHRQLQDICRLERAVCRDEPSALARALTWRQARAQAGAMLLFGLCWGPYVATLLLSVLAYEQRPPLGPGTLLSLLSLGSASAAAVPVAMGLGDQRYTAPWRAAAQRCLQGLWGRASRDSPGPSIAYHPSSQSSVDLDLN
As to the kind of experiment: Agonist activity at human GPBAR1 expressed in HEK293T cells at 10 uM after 18 hrs by cAMP response element driven luciferase reporter gene assay. Format: functional, cell-based. For orientation: Reporter assays use an easily measured gene product as a stand-in for the process of interest.

Data set [2] deals with T2, Peroxisome proliferator-activated receptor gamma (Homo sapiens) (UniProt P37231).
T2 sequence (whole entry): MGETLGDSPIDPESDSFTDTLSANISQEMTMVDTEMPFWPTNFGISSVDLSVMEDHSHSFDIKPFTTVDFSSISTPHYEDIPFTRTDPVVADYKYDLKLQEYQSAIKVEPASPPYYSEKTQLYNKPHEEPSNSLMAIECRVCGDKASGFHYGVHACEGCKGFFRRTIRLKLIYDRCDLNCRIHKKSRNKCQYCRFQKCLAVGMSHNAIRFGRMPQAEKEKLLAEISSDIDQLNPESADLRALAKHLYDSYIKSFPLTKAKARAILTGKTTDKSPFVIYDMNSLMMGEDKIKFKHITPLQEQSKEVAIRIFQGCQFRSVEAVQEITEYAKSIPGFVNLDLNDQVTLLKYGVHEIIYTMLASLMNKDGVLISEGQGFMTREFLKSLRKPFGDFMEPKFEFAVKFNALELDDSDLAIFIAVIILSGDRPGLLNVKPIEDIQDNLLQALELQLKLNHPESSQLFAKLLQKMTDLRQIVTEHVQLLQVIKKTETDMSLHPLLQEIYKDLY
As to the kind of experiment: Transactivation of Gal4-fused PPARgamma LBD (unknown origin) expressed in HepG2 cells at 10 uM after 18 hrs by dual-glo luciferase assay. It is filed as cell-based.

In data set [3] the target is T3, Oxysterols receptor LXR-beta (Homo sapiens) (UniProt P55055).
T3 sequence (whole entry): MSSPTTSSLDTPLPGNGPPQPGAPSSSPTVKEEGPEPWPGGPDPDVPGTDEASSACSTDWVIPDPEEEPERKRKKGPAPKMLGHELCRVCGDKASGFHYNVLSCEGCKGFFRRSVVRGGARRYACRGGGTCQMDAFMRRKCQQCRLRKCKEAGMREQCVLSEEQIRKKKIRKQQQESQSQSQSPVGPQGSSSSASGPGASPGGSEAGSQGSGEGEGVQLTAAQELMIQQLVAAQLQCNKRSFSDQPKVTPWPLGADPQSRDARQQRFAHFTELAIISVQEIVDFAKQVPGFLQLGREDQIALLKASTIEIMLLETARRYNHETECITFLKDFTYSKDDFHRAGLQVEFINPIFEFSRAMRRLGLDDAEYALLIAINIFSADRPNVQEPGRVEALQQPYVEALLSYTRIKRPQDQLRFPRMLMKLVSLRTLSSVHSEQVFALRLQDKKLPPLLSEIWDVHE
As to the kind of experiment: Transactivation of Gal4-fused LXRbeta LBD (unknown origin) expressed in HepG2 cells at 10 uM after 18 hrs by dual-glo luciferase assay. Format: cell-based.

Data set [4] addresses T4, Oxysterols receptor LXR-alpha (Homo sapiens) (UniProt Q13133).
T4 sequence (whole entry): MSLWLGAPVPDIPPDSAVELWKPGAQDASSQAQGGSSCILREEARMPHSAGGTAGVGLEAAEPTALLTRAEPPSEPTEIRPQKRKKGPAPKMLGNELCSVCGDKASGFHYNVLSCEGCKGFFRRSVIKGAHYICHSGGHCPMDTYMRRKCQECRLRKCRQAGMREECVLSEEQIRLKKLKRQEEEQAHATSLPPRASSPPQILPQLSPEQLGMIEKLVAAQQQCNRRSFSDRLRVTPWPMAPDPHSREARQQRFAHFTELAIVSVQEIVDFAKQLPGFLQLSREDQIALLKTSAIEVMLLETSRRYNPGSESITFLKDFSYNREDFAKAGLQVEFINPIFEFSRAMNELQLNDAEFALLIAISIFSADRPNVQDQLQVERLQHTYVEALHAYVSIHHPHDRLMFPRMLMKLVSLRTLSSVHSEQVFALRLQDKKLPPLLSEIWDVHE
Put plainly: Transactivation of Gal4-fused LXRalpha LBD (unknown origin) expressed in HepG2 cells at 10 uM after 18 hrs by dual-glo luciferase assay. It is filed as cell-based.

A short description of data set [5]: Metabolic stability in rat liver microsomes assessed as compound remaining at 1 uM up to 40 mins by LC-MS/MS method relative to control.
The nature of data set [6]: Aqueous solubility of compound in phosphate buffer at pH 7.4//MeOH after 24 hrs by LC-MS/MS method. Format: physicochemical.
Data set [7] can be described thus: Half life in rat liver microsomes at 1 uM up to 40 mins by LC-MS/MS method.
Data set [8] can be described thus: Intrinsic clearance in rat liver microsomes at 1 uM up to 40 mins by LC-MS/MS method. As to conditions: read-out: CLH. A general note: Liver microsomes are vesicles of endoplasmic reticulum, rich in cytochrome P450 enzymes.
Data set [9] concerns Mus musculus. Put plainly: Hepatoprotective activity against APAP-induced acute liver injury in C57BL/6N mouse assessed as reduction in plasma ALT levels at 30 mg/kg, po administered 45 mins after APAP challenge. It is filed as functional, organism-based. The essentials:
(§1)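 C57Bl6 mice given a single 500 mg/kg APAP dose, with test agent at 30 mg/kg; surviving mice sacrificed 24 h later, blood and liver collected. Endpoints: serum AST/ALT, liver H&E histology, hepatic Ugt1a1/Ugt2b1/Sult1a1 mRNA, hepatic GSH, SOD activity and MDA, and plasma APAP, APAP-glucuronide and APAP-sulfate by LC–MS/MS. Mean ± SEM, 5–8 animals per group.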

Data set [10] has as its system Mus musculus. Put plainly: Hepatoprotective activity against APAP-induced acute liver injury in C57BL/6N mouse assessed as reduction in plasma AST levels at 30 mg/kg, po administered 45 mins after APAP challenge. Format: functional, organism-based. Summed up: as §1

Values after ≈ are worked out from the molar mass of the structure shown. Active and inactive are the calls of the source. The calls are words filed in the database; no cut-off is given here. Bounds are passed on as bounds.

For `CC(C)c1onc(-c2c(Cl)cccc2Cl)c1COc1cccc(CO)c1`, the result in data set [1] was inactive.

`COC(=O)c1cccc(-c2ccc(OCc3c(-c4c(Cl)cccc4Cl)noc3C(C)C)cc2)c1`: the result in data set [1] was inactive.

`COC(=O)c1cccc(OCc2c(-c3c(Cl)cccc3Cl)noc2C(C)C)c1`: in data set [1], the result was inactive.

In the case of `COC(=O)c1ccc(OCc2c(-c3c(Cl)cccc3Cl)noc2C(C)C)cc1`, the outcome in data set [1] was inactive.

Turning to `CC(C)c1onc(-c2c(Cl)cccc2Cl)c1COc1ccc(COc2cccc(C#N)c2)cc1`, the outcome in data set [1] was inactive.

With `CC(C)c1onc(-c2c(Cl)cccc2Cl)c1COc1ccc(COc2ccc(CO)cc2)cc1`, the result in data set [1] was inactive.

`CC(C)c1onc(-c2c(Cl)cccc2Cl)c1COc1cccc(C#N)c1`: in data set [1], the result was inactive.

Consider `CC(C)c1onc(-c2c(Cl)cccc2Cl)c1COc1ccc(C#N)cc1`, for which the outcome in [1] was inactive.

In the case of `CC(C)c1onc(-c2c(Cl)cccc2Cl)c1COc1ccc(-c2cccc(CO)c2)cc1`, the result in data set [1] was inactive.

As for `CC(C)c1onc(-c2c(Cl)cccc2Cl)c1COc1ccc(COc2cccc(C(=O)O)c2)cc1`, the result in data set [2], in data set [3], in data set [1] and in data set [4] was inactive.

Regarding `CC(C)c1onc(-c2c(Cl)cccc2Cl)c1COc1ccc(S(C)(=O)=O)cc1`, in [1], the outcome was inactive.

As to `CC(C)c1onc(-c2c(Cl)cccc2Cl)c1COc1ccc(C(=O)O)cc1`, the result in data set [1] was inactive.

Turning to `CC(C)c1onc(-c2c(Cl)cccc2Cl)c1COc1cccc(C(=O)O)c1`, the outcome in [1] was inactive.

As for `CC(C)c1onc(-c2c(Cl)cccc2Cl)c1COc1ccc(COc2ccc(C#N)cc2)cc1`, in data set [1], the outcome was inactive.

`CC(C)c1onc(-c2c(Cl)cccc2Cl)c1COc1ccccc1`: the outcome in [1] was inactive.

Take `CC(C)c1onc(-c2c(Cl)cccc2Cl)c1COc1ccc(COc2cccc(CO)c2)cc1`: in data set [1], the result was inactive.

As to `CC(C)c1onc(-c2c(Cl)cccc2Cl)c1COc1ccc(CO)cc1`, in data set [1], the outcome was inactive.

As to `COC(=O)c1cccc(OCc2ccc(OCc3c(-c4c(Cl)cccc4Cl)noc3C(C)C)cc2)c1`, the outcome in [1] was inactive.

Regarding `CC(C)c1onc(-c2c(Cl)cccc2Cl)c1COc1ccc(-c2cccc(C(=O)O)c2)cc1`, in [1], the result was inactive.

Consider `COC(=O)c1ccc(OCc2ccc(OCc3c(-c4c(Cl)cccc4Cl)noc3C(C)C)cc2)cc1`, for which the outcome in data set [1] was inactive.

For the compound `CC(C)c1onc(-c2c(Cl)cccc2Cl)c1COc1ccc(/C=C/c2cccc(C(=O)O)c2)c(Cl)c1`, the fraction remaining at 40 min, 1 µM in data set [5] was found to be 48%. The solubility at 24 h in data set [6] amounted to 152 µM (≈ 82.5 µg/mL). In data set [7], the half-life at 1 µM was found to be 41 min. Also, the microsomal CLint at 1 µM in data set [8] turned out to be 56 µL/min/mg. For the same compound, the result in [9] and in [10] was Active.

In the case of `CC[C@H]1[C@@H](O)[C@@H]2[C@H](CC[C@]3(C)[C@@H]([C@H](C)CCC(=O)O)CC[C@@H]23)[C@@]2(C)CC[C@@H](O)C[C@@H]12` [OBETICHOLIC ACID], in [5], the amount remaining at 40 min, 1 µM is 27%. This compound gave a solubility at 24 h in [6] of more than 200 µM. This compound also displayed a half-life at 1 µM in [7] of 21 min. The microsomal CLint at 1 µM in data set [8] came to 109 µL/min/mg.
